# Measured values reported in ChEMBL document CHEMBL3739331, “Synthesis and Bioactivities of Kanamycin B-Derived Cationic Amphiphiles” (J Med Chem, 2015).
# The source made the active and inactive calls. The rule behind the calls is not given here.
# Tests used:
# [1] = system: Mycolicibacterium smegmatis; assay: Antibacterial activity against Mycobacterium smegmatis MC2 155 by microdilution method; type: functional; details: str. MC2 155
# Method in brief: (§1)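 Broth microdilution MIC, in μg/mL, against a panel of Gram-positive and Gram-negative strains. Run at least in duplicate.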
# [2] = system: Escherichia coli; assay: Antibacterial activity against Escherichia coli MC1061 by microdilution method; type: functional; method in brief: as §1
# [3] = system: Staphylococcus aureus; assay: Antibacterial activity against Staphylococcus aureus NRS22 (USA 600) by microdilution method; type: functional
# Method in brief: (§2)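 Broth microdilution MIC against the named bacterial strain, reported in μg/mL; each determination run at least in duplicate.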
# [4] = system: Salmonella enterica; assay: Antibacterial activity against Salmonella enterica ATCC 14028 by microdilution method; type: functional; method in brief: as §2
# [5] = system: Klebsiella pneumoniae; assay: Antibacterial activity against Klebsiella pneumoniae ATCC 27736 by microdilution method; type: functional; method in brief: as §2
# [6] = system: Bacillus subtilis; assay: Antibacterial activity against Bacillus subtilis 168 by microdilution method; type: functional; details: subsp. subtilis str. 168; method in brief: as §2
# [7] = system: Enterobacter cloacae; assay: Antibacterial activity against Enterobacter cloacae ATCC 13047 by microdilution method; type: functional; method in brief: as §2
# [8] = system: Pseudomonas aeruginosa; assay: Antibacterial activity against Pseudomonas aeruginosa ATCC 27853 by microdilution method; type: functional; method in brief: as §2
# [9] = system: Listeria monocytogenes; assay: Antibacterial activity against Listeria monocytogenes ATCC 19115 by microdilution method; type: functional; method in brief: as §2
# [10] = system: Staphylococcus aureus; assay: Antibacterial activity against Staphylococcus aureus ATCC 29213 by microdilution method; type: functional; method in brief: as §2
# [11] = system: Staphylococcus aureus; assay: Antibacterial activity against methicillin-resistant Staphylococcus aureus by microdilution method; type: functional; method in brief: as §1
# [12] = system: Staphylococcus epidermidis; assay: Antibacterial activity against Staphylococcus epidermidis ATCC 12228 by microdilution method; type: functional; method in brief: as §2
# [13] = system: Staphylococcus aureus; assay: Antibacterial activity against Staphylococcus aureus NRS383 (USA 200) by microdilution method; type: functional; method in brief: as §2
# [14] = system: Enterococcus; assay: Antibacterial activity against vancomycin-resistant Enterococcus by microdilution method; type: functional; method in brief: as §1
# [15] = system: Staphylococcus aureus; assay: Antibacterial activity against Staphylococcus aureus NRS382 (USA 100) by microdilution method; type: functional; method in brief: as §2
# [16] = system: Staphylococcus aureus; assay: Antibacterial activity against Staphylococcus aureus NRS385 (USA 300) by microdilution method; type: functional; method in brief: as §1
# [17] = system: Acinetobacter baumannii; assay: Antibacterial activity against Acinetobacter baumannii ATCC 19606 by microdilution method; type: functional; method in brief: as §2
# [18] = system: Mycobacterium tuberculosis; assay: Activity of Mycobacterium tuberculosis AAC(2')-1c assessed as compound acetylation activity by Ellman's method
# [19] = system: Serratia marcescens; assay: Activity of Serratia marcescens AAC(6')-2d assessed as compound acetylation activity by Ellman's method
# [20] = system: Candida albicans; assay: Antifungal activity against azole-resistant Candida albicans MYA-1003 after 48 hrs by microbroth dilution method; type: functional; details: MYA-1003, 48 h
# Method in brief: (§3)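 Yeast MIC by broth microdilution, run in duplicate. The aminoglycoside compounds are read as MIC-0 (complete inhibition). Azoles are read as MIC-2 (50% inhibition).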
# [21] = system: Aspergillus nidulans; assay: Antifungal activity against Aspergillus nidulans ATCC 38163 after 48 hrs by microbroth dilution method; type: functional; details: ATCC 38163, 48 h
# Method in brief: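 Filamentous fungus MIC by broth microdilution, run in duplicate. All compounds are read as MIC-0 (complete inhibition).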
# [22] = system: Candida albicans; assay: Antifungal activity against azole-resistant Candida albicans MYA-1237 after 48 hrs by microbroth dilution method; type: functional; details: MYA-1237, 48 h; method in brief: as §3
# [23] = system: Mycobacterium tuberculosis; assay: Activity of Mycobacterium tuberculosis Eis assessed as compound acetylation activity by Ellman's method
# [24] = system: Candida albicans; assay: Antifungal activity against azole-susceptible Candida albicans ATCC MYA-2876 after 48 hrs by microbroth dilution method; type: functional; details: ATCC MYA-2876, 48 h; method in brief: as §3
# [25] = system: Candida albicans; assay: Antifungal activity against azole-resistant Candida albicans ATCC 64124 after 48 hrs by microbroth dilution method; type: functional; details: ATCC 64124, 48 h; method in brief: as §3
# [26] = Activity of AAC(3)-4 (unknown origin) assessed as compound acetylation activity by Ellman's method
# [27] = system: Bacillus subtilis subsp. subtilis str. 168; assay: Activity of Bacillus subtilis 168 APH(2'')-1a assessed as compound phosphorylation activity by Ellman's method
# [28] = system: Candida albicans; assay: Antifungal activity against azole-resistant Candida albicans ATCC 90819 after 48 hrs by microbroth dilution method; type: functional; details: ATCC 90819, 48 h; method in brief: as §3
# [29] = system: Candida albicans; assay: Antifungal activity against azole-susceptible Candida albicans ATCC MYA-2310 after 48 hrs by microbroth dilution method; type: functional; details: ATCC MYA-2310, 48 h; method in brief: as §3
# [30] = system: Candida albicans; assay: Antifungal activity against azole-resistant Candida albicans ATCC 10231 after 48 hrs by microbroth dilution method; type: functional; details: ATCC 10231, 48 h; method in brief: as §3
# [31] = Activity of AAC(6')-1e/APH(2'')-1a (unknown origin) assessed as compound acetylation activity by Ellman's method
# [32] = Cytotoxicity against human BEAS2B cells after 24 hrs by resazurin assay; type: cell-based, BEAS-2B; details: human, beas-2b
# [33] = Hemolytic activity against mouse RBC at 100 to 500 ug/ml after 60 mins; type: ADME, cell-based; details: erythrocyte, 1 h
# [34] = system: A549; assay: Cytotoxicity against human A549 cells after 24 hrs by resazurin assay; type: cell-based; details: human, a549, 24 h
Structure (SMILES),MIC [2] [µg/mL],MIC [3] [µg/mL],MIC [4] [µg/mL],MIC [5] [µg/mL],MIC [6] [µg/mL],MIC [7] [µg/mL],MIC [8] [µg/mL],MIC [9] [µg/mL],MIC [10] [µg/mL],MIC [11] [µg/mL],MIC [12] [µg/mL],MIC [13] [µg/mL],MIC [14] [µg/mL],MIC [15] [µg/mL],MIC [16] [µg/mL],MIC [17] [µg/mL],Activity [18],Activity [19],MIC [20] [µg/mL],MIC [21] [µg/mL],other results
NC[C@H]1O[C@H](O[C@H]2[C@H](O)[C@@H](O[C@H]3O[C@H](CO)[C@@H](O)[C@H](N)[C@H]3O)[C@H](N)C[C@@H]2N)[C@H](O)[C@@H](O)[C@@H]1O [KANAMYCIN],8,> 128,16,16,2,2,> 128,128,> 128,128,1,> 128,> 128,> 128,> 128,4,,,,,MIC [1]: ≤ 0.25 µg/mL
CCCCCCCCCCCCCCS(=O)(=O)C[C@@H]1O[C@@H](O[C@@H]2[C@@H](O)[C@H](O[C@@H]3O[C@@H](CN)[C@H](O)[C@@H](O)[C@@H]3N)[C@@H](N)C[C@H]2N)[C@@H](O)[C@H](N)[C@H]1O (stereo in doubt),> 128,64,128,> 128,> 128,> 128,32,2,128,128,> 128,128,32,64,128,> 128,inactive,inactive,7.8,1.95,MIC [22]: 7.8 µg/mL; Activity [23]: inactive; MIC [24]: 3.9 µg/mL; MIC [25]: 3.9 µg/mL; Activity [26]: inactive; Activity [27]: inactive; MIC [28]: 7.8 µg/mL; MIC [29]: 7.8 µg/mL; MIC [30]: 3.9 µg/mL; Activity [31]: inactive
CCCCCCCCSC[C@H]1O[C@H](O[C@@H]2[C@@H](O)[C@H](O[C@H]3O[C@H](CN)[C@@H](O)C[C@H]3N)[C@@H](N)C[C@H]2N)[C@H](O)[C@@H](N)[C@@H]1O,,,,,,,,,,,,,,,,,,,,125,
CCCCCCCCCCCCSC[C@H]1O[C@H](O[C@@H]2[C@@H](O)[C@H](O[C@H]3O[C@H](CN)[C@@H](O)C[C@H]3N)[C@@H](N)C[C@H]2N)[C@H](O)[C@@H](N)[C@@H]1O,,,,,,,,,,,,,,,,,,,,7.8,
CCCCCCCCCCSC[C@@H]1O[C@@H](O[C@@H]2[C@@H](O)[C@H](O[C@@H]3O[C@@H](CN)[C@H](O)[C@@H](O)[C@@H]3N)[C@@H](N)C[C@H]2N)[C@@H](O)[C@H](N)[C@H]1O (stereo in doubt),> 128,,> 128,> 128,128,> 128,,2,16,,> 128,,,,32,> 128,inactive,inactive,125,≤ 1.95,MIC [1]: 8 µg/mL; MIC [22]: 125 µg/mL; Activity [32]: Non-toxic; Activity [33]: Non-toxic; Activity [23]: inactive; MIC [24]: 125 µg/mL; MIC [25]: 125 µg/mL; Activity [26]: inactive; Activity [27]: inactive; MIC [28]: 125 µg/mL; Activity [34]: Non-toxic; MIC [29]: 62.5 µg/mL; MIC [30]: 125 µg/mL; Activity [31]: inactive
CCCCCCCCCCSC[C@H]1O[C@H](O[C@@H]2[C@@H](O)[C@H](O[C@H]3O[C@H](CN)[C@@H](O)C[C@H]3N)[C@@H](N)C[C@H]2N)[C@H](O)[C@@H](N)[C@@H]1O,,,,,,,,,,,,,,,,,,,,62.5,
CCCCCCCCCCCCCCSC[C@H]1O[C@H](O[C@@H]2[C@@H](O)[C@H](O[C@H]3O[C@H](CN)[C@@H](O)C[C@H]3N)[C@@H](N)C[C@H]2N)[C@H](O)[C@@H](N)[C@@H]1O,,,,,,,,,,,,,,,,,,,,7.8,
OC(Cn1cncn1)(Cn1cncn1)c1ccc(F)cc1F [FLUCONAZOLE],,,,,,,,,,,,,,,,,,,,> 62.5,MIC50 [20]: 62.5 µg/mL; MIC50 [22]: 62.5 µg/mL; MIC50 [24]: 15.6 µg/mL; MIC50 [25]: 125 µg/mL; MIC50 [28]: > 125 µg/mL; MIC50 [29]: > 125 µg/mL; MIC50 [30]: 62.5 µg/mL
CCCCCCCCCCCCS(=O)(=O)C[C@@H]1O[C@@H](O[C@@H]2[C@@H](O)[C@H](O[C@@H]3O[C@@H](CN)[C@H](O)[C@@H](O)[C@@H]3N)[C@@H](N)C[C@H]2N)[C@@H](O)[C@H](N)[C@H]1O (stereo in doubt),> 128,32,64,128,> 128,> 128,16,4,128,64,> 128,32,32,64,64,128,inactive,inactive,62.5,3.9,MIC [22]: 62.5 µg/mL; Activity [23]: inactive; MIC [24]: 31.2 µg/mL; MIC [25]: 31.2 µg/mL; Activity [26]: inactive; Activity [27]: inactive; MIC [28]: 62.5 µg/mL; MIC [29]: 62.5 µg/mL; MIC [30]: 31.2 µg/mL; Activity [31]: inactive
CCC(C)n1ncn(-c2ccc(N3CCN(c4ccc(OCC5COC(Cn6cncn6)(c6ccc(Cl)cc6Cl)O5)cc4)CC3)cc2)c1=O (centres undefined) [ITRACONAZOLE],,,,,,,,,,,,,,,,,,,,≤ 1.95,MIC50 [20]: 31.2 µg/mL; MIC50 [22]: 31.2 µg/mL; MIC50 [24]: 7.8 µg/mL; MIC50 [25]: > 62.5 µg/mL; MIC50 [28]: 31.2 µg/mL; MIC50 [30]: 0.5 µg/mL
